Activity calls are given as the source filed them. The calls are words filed in the database; no cut-off is given here.
Experiments:
[1] = target: Human immunodeficiency virus type 1 reverse transcriptase (Human immunodeficiency virus 1, UniProt Q72547); experiment: (§1) Compound was tested for Inhibition of HIV-1 RT activity.
In short: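 Recombinant HIV-1 RT (0.1 unit), 37 °C for 30 min in 50 mM Tris·HCl pH 8.2, 1 mM DTT, 80 mM KCl, 12 mM MgCl2, 0.01% Triton X-100. Template-primer poly(rA)/(dT)12-18 with [3H]dTTP or poly(rC)/(dG)12-18 with [3H]dGTP. Compounds added in DMSO (10% final). Stopped with 20% TCA; precipitate counted. IC50 is the mean of at least three experiments.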

[2] = Effective concentration against 50% survival of HIV -1 infected cells relative to uninfected untreated control (in vitro anti HIV-1 activity); NA ='Not active'; format: functional, Human immunodeficiency virus 1
In short: (§2)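 HIV-1-infected CEM T4 lymphocytes were scored for protection from cell death. […] An AZT-treated positive control was run at the same time.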

[3] = (§3) Effective concentration against 50% survival of HIV -1 infected cells relative to uninfected untreated control (in vitro anti HIV-1 activity); format: functional; conditions: Human immunodeficiency virus 1; in short: as §2
[4] = Selective index is the ratio between IC50 and EC50; format: functional
In short: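 Selectivity index calculated as CEM-SS cytotoxic IC50 divided by anti-HIV-1 EC50.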

CEM-SS [5] = experiment: Cytotoxic concentration against 50% survival of uninfected untreated control CEM-SS cells; format: cell-based; conditions: Homo sapiens
[6] = target: Human immunodeficiency virus type 1 protease (Human immunodeficiency virus 1, UniProt Q72874); experiment: as §1
In short: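 Recombinant HIV-1 RT (0.1 unit) was incubated 30 min at 37 °C in 50 mM Tris·HCl pH 8.2 with 1 mM DTT, 80 mM KCl, 12 mM MgCl2 and 0.01% Triton X-100. Template-primer was poly(rA)/(dT)12-18 with [3H]dTTP or poly(rC)/(dG)12-18 with [3H]dGTP. DMSO was 10% final. Reactions were stopped with TCA and precipitated radioactivity counted. IC50 is the mean of at least three experiments.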

CEM-SS [7] = experiment: as §3; format: functional, cell-based; conditions: Homo sapiens; in short: as §2
[8] = Effective concentration against 50% survival of HIV -1 infected cells relative to uninfected untreated control (in vitro anti HIV-1 activity); NA =' Not active'; format: functional, Human immunodeficiency virus 1; in short: as §2
[9] = test system: Human immunodeficiency virus 2; experiment: In vitro inhibitory activity against HIV-2 (ROD) HIV strain; NT ='Not active'; format: functional, organism-based
In short: (§4)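 ED50 measured against a panel of viruses in MT-2, MT-4 and CEM-SS cells. The panel comprised HIV-1 (6S) and (6R), the pyridinone-resistant strain A-17, HIV-1 IIIB, HIV-1 RF, a diphenyl sulfone-resistant HIV, N119, SIV MAC 251 and HIV-2 ROD.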

MT4 [10] = experiment: ED50 value determined from the inhibition of HIV strain HIV-1(IIIB), activity tested on MT-4 cell lines.; format: functional; conditions: Homo sapiens, read-out: ED50 (the source's name)
[11] = test system: Human immunodeficiency virus 1; experiment: In vitro inhibitory activity against HIV-1 (A-17) HIV strain; NT ='Not active'; format: functional, organism-based; in short: as §4
MT4 [12] = experiment: ED50 value determined from the inhibition of HIV strain AZT-sensitive activity tested on MT-4 cell lines.; format: functional; conditions: Homo sapiens, read-out: ED50 (the source's name)
CEM-SS [13] = experiment: IC50 value determined from the inhibition of HIV strain HIV-1 RF, activity tested on CEM-SScell lines.; format: functional, cell-based; conditions: Homo sapiens
In short: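 Cell-protection assay: HIV-1-infected T4 lymphocytes (CEM-SS) scored for survival. The value is the drug concentration giving 50% survival of infected cells relative to uninfected untreated controls. An AZT-treated positive control was run at the same time under identical conditions. Details follow a previously reported procedure.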

[14] = Selectivity index is the ratio between IC50 and ED50 from HIV-1 (IIIB) on MT-4 cell lines; format: functional, MT4
MT4 [15] = experiment: ED50 value determined from the inhibition of HIV strain HIV-1 (6R), activity tested on MT-4 cell lines.; format: functional; conditions: Homo sapiens, read-out: ED50 (the source's name)
[16] = SI - selectivity index determined from the ratio of IC50 to the ED50 determined on MT-4 cell lines of AZT-sensitive HIV strain.; format: functional, MT4
[17] = Selectivity index is the ratio between IC50 and ED50 from HIV-1 (6R) on MT-4 cell lines; format: functional, MT4
MT4 [18] = experiment: IC50 value determined from the inhibition of HIV strain AZT-sensitive activity tested on MT-4 cell lines.; format: functional, cell-based; conditions: Homo sapiens
CEM-SS [19] = experiment: ED50 value determined from the inhibition of HIV strain HIV-1 RF, activity tested on CEM-SS cell lines.; format: functional; conditions: Homo sapiens, read-out: ED50 (the source's name)
MT4 [20] = experiment: IC50 value determined from the inhibition of HIV strain HIV-1 (6R), activity tested on MT-4 cell lines.; format: functional, cell-based; conditions: Homo sapiens
MT4 [21] = experiment: IC50 value determined from the inhibition of HIV strain HIV-1(IIIB), activity tested on MT-4 cell lines.; format: functional, cell-based; conditions: Homo sapiens
[22] = Selective index is the ratio between IC50 and EC50 from CEM-SS cells; format: functional
[23] = test system: Human immunodeficiency virus 2; experiment: Inhibitory activity against HIV-2 (ROD); NA ='Not active'; format: functional, organism-based; in short: as §4
MT2 [24] = experiment: IC50 value determined from the inhibition of HIV strain AZT-sensitive activity tested on MT-2 cell lines; format: functional, cell-based; conditions: Homo sapiens
[25] = test system: Human immunodeficiency virus 1; experiment: Effective dose against AZT resistant strain; NA ='Not active'; format: functional, organism-based
[26] = test system: Human immunodeficiency virus 1; experiment: Inhibitory activity against HIV-1 (A-17 cell lines); NA ='Not active'; format: functional, organism-based; in short: as §4
MT2 [27] = experiment: ED50 value determined from the inhibition of HIV strain AZT-sensitive activity tested on MT-2 cell lines.; format: functional; conditions: Homo sapiens, read-out: ED50 (the source's name)
[28] = test system: Human immunodeficiency virus 1; experiment: Effective dose against HIV-1 (IIIB strain); NA ='Not active'; format: functional, organism-based; in short: as §4

SMILES: C=CCC1(CC)Oc2ccccc2-n2cccc2C1=O (stereo unspecified)
- IC50 [1]: 5 µM

SMILES: CCC1(c2ccccc2)Sc2ccc(C)cc2-n2cccc2C1=O (stereo unspecified)
- IC50 [2]: Not Active
- IC50 [1]: > 600 µM

SMILES: O=C1c2cccn2-c2ccccc2OC1c1ccccc1 (stereo unspecified)
- IC50 [1]: > 300 µM

SMILES: CCC1(CC=C(C)C)Oc2ccccc2-n2cccc2C1=O (stereo unspecified)
- EC50 [3]: 1.35 µM
- SI [4]: 35
- IC50 (CEM-SS [5]): 45.2 µM

SMILES: CCOC1=C(c2ccccc2)Oc2ccccc2-n2cccc21
- IC50 [6]: > 300 µM

SMILES: O=C1c2cccn2-c2ccccc2SC1c1ccccc1 (stereo unspecified)
- IC50 (CEM-SS [5]): 18.3 µM
- IC50 [1]: 100 µM

SMILES: CCCC1(c2ccccc2)Oc2ccccc2-n2cccc2C1=O (stereo unspecified)
- IC50 (CEM-SS [5]): > 150 µM
- IC50 [1]: 500 µM

SMILES: CCC1(c2ccccc2)C(=O)c2cccn2-c2ccccc2S1(=O)=O (stereo unspecified)
- IC50 [1]: > 300 µM

SMILES: Cc1cn([C@H]2C[C@H](N=[N+]=[N-])[C@@H](CO)O2)c(=O)[nH]c1=O [ZIDOVUDINE]
- EC50 (CEM-SS [7]): 0.0019 µM
- SI [4]: 526
- IC50 (CEM-SS [5]): > 1 µM

SMILES: CCC1(c2ccccc2)Sc2cccc(Cl)c2-n2cccc2C1=O (stereo unspecified)
- IC50 [8]: Not Active
- IC50 [1]: 600 µM

SMILES: C=CCC1(c2ccccc2)Oc2ccccc2-n2cccc2C1=O (stereo unspecified)
- EC50 [3]: 0.71 µM
- SI [4]: 9
- IC50 (CEM-SS [5]): 6.4 µM
- IC50 [1]: 25 µM

SMILES: CCC1(c2ccccc2)Oc2ccccc2-n2cccc2C1=O (stereo unspecified)
- Activity [9]: inactive
- EC50 (MT4 [10]): 0.13 µM
- Activity [11]: inactive
- EC50 [3]: 0.47 µM
- EC50 (MT4 [12]): 0.42 µM
- IC50 (CEM-SS [13]): 10.4 µM
- SI [14]: 25
- EC50 (MT4 [15]): 1.6 µM
- SI [16]: 8
- SI [17]: 1.7
- IC50 (MT4 [18]): 3.3 µM
- EC50 (CEM-SS [19]): 0.12 µM
- IC50 (CEM-SS [5]): 4.9 µM
- IC50 (MT4 [20]): 2.9 µM
- IC50 (MT4 [21]): 3.31 µM
- IC50 [1]: 0.25 µM
- SI [22]: 10.4

SMILES: CCC1(c2ccccc2)Sc2ccccc2-n2cccc2C1=O (stereo unspecified)
- Activity [23]: inactive
- EC50 [3]: 1.8 µM
- SI [4]: 55.2
- IC50 (MT2 [24]): 110 µM
- Activity [25]: inactive
- Activity [26]: inactive
- IC50 (CEM-SS [5]): 100 µM
- IC50 [1]: 15 µM
- EC50 (MT2 [27]): 8.7 µM
- Activity [28]: inactive

SMILES: O=C1c2cccn2-c2ccccc2OC1c1ccc2ccccc2c1 (stereo unspecified)
- IC50 [1]: > 300 µM

SMILES: CC(C)=CCC1(c2ccccc2)Oc2ccccc2-n2cccc2C1=O (stereo unspecified)
- IC50 (CEM-SS [5]): 120 µM
- IC50 [1]: > 500 µM

SMILES: CCC1(c2ccccc2)Sc2c(Cl)cccc2-n2cccc2C1=O (stereo unspecified)
- IC50 [1]: 500 µM

SMILES: CC1(c2ccccc2)Sc2ccccc2-n2cccc2C1=O (stereo unspecified)
- EC50 [3]: 0.81 µM
- IC50 [1]: 5 µM

SMILES: CCC1(c2ccc3ccccc3c2)Oc2ccccc2-n2cccc2C1=O (stereo unspecified)
- EC50 [3]: 0.85 µM
- SI [4]: 44
- IC50 (CEM-SS [5]): 37.3 µM
- IC50 [1]: 0.5 µM

SMILES: CCC1(c2ccccc2)C(=O)c2cccn2-c2ccccc2[S+]1[O-] (stereo unspecified)
- IC50 [1]: 500 µM

SMILES: CC1(c2ccccc2)Oc2ccccc2-n2cccc2C1=O (stereo unspecified)
- EC50 [3]: 0.35 µM
- SI [4]: 19.7
- IC50 (CEM-SS [5]): 6.9 µM
- IC50 [1]: 10 µM

SMILES: CCc1cc(NCc2nc3c(Cl)ccc(Cl)c3o2)c(O)nc1C [L-697661]
- IC50 [1]: 0.15 µM

SMILES: O=C1c2cccn2-c2ccccc2OC1(CC1CC1)c1ccccc1 (stereo unspecified)
- IC50 (CEM-SS [5]): 11.8 µM
- IC50 [1]: > 500 µM

SMILES: O=C1c2cccn2-c2cc3ccccc3cc2OC1c1ccccc1 (stereo unspecified)
- IC50 [1]: > 300 µM

SMILES: CCC1Oc2ccccc2-n2cccc2C1=O (stereo unspecified)
- IC50 [1]: 100 µM

SMILES: CCCC1(CC)Oc2ccccc2-n2cccc2C1=O (stereo unspecified)
- IC50 [1]: 10 µM

SMILES: CCC1(c2ccccc2)Oc2cc3ccccc3cc2-n2cccc2C1=O (stereo unspecified)
- IC50 [1]: 150 µM

From ChEMBL document CHEMBL1129364, “Pyrrolobenzothiazepinones and pyrrolobenzoxazepinones: novel and specific non-nucleoside HIV-1 reverse transcriptase inhibitors with antiviral activity” (J Med Chem, 1996)
